Rows were chosen to be rich in hits. Some 2.3% of all compounds tested hit in one or more screens of this group.
OXTR potentiator: potentiators of human oxytocin receptor; P30559; activation, % at 3 µM; CHO-OTR cells, Fluo-8 calcium fluorescence, potentiator mode; 0% = oxytocin EC15, 100% = EC100; 0.061% of 320,000 active;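 active = activation above that plate's cutoff, the mean activation of tested compounds plus 3 SD, cut at about 6.6% in these data, passing the limit was not always enough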;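 also: 100% uses oxytocin at 75 nM as the full agonist control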
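System: human OTR in CHO cells; Also added: sub-maximal oxytocin, roughly EC15; Timing: compound 6 min at room temperature before oxytocin, 100 s read; Technique: Fluo-8 intracellular calcium fluorescence, ex 470-495, em 515-575 nm; Controls: oxytocin EC15 low and EC100 high; Replication: singlicate.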
V1R ag counter: activates human V1a receptor in oxytocin agonist counter-screen | AID 2797 | 0.25% of 320,000 active | activation, % at 3 µM | P37288 | CHO-V1R cells, Fluo-8 calcium fluorescence, agonist mode; 0% DMSO, 100% 3 nM vasopressin;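 active = activation above the mean activation of all tested compounds plus 3 SD, per screening run, cut at about 20% in these data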;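 also: signal is peak over basal fluorescence ratio across a 100 second FLIPR read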
Target sequence (P37288 whole entry, looked up): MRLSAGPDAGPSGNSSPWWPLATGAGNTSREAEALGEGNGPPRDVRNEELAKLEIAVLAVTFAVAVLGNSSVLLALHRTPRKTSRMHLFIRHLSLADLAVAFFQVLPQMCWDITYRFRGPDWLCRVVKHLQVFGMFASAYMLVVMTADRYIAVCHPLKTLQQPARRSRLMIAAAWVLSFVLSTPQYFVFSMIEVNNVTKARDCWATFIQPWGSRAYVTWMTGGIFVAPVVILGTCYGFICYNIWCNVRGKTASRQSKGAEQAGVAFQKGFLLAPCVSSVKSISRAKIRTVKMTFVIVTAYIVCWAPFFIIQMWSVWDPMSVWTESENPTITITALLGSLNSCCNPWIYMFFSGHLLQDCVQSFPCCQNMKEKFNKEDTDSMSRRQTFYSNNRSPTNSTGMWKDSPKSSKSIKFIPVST
OXTR ag: activates the human oxytocin receptor; 0.32% of 320,000 active; P30559; CHO-OTR cells, Fluo-8 calcium fluorescence; normalized: DMSO 0%, oxytocin 100%; activation, % at 3 µM; AID 2435;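 active = activation above the mean of all tested compounds plus 3 SD, cutoff set per screening run, cut at about 20% in these data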;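 also: peak over basal fluorescence ratio from a 100 s FLIPR kinetic read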
TAAR1 antag: antagonists of human TAAR1 | 1.5% of 360,000 active | CHO RD-HGA16 TAAR1, Fluo-8 calcium fluorescence, antagonist | inhibition, % at 3 µM | Q96RJ0;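 active = inhibition above a per-plate cutoff, the mean inhibition of test compounds on that plate plus 3 SD, cut at about 49% in these data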;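 also: 0% = DMSO plus EC80 beta-PEA response and 100% = DMSO alone without agonist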
Target sequence (Q96RJ0 whole entry, looked up): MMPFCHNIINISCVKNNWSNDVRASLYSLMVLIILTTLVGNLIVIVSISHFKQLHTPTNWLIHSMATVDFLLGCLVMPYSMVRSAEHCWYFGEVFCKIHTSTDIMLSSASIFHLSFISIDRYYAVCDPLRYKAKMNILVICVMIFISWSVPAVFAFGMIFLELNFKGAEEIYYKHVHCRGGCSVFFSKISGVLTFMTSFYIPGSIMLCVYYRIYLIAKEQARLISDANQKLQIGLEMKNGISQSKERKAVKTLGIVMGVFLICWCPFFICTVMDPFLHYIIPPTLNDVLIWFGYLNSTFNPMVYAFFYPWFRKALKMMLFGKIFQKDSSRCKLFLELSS
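Test system: CHO RD-HGA16 cells bearing hTAAR1 | Reagent: β-PEA, EC80 | Compound dosing: 3 µM, single point | Schedule: Dye loading 75 min at 37 °C, then 30 min room temperature | Signal: Calcium fluorescence with Fluo-8 | Evaluation: Percent inhibition of PEA-evoked calcium signal, max/basal emission ratio | Control set: DMSO-only wells and EC80 β-PEA-stimulated wells | Repeats: Singlicate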
TAAR1 agonist: agonists of human TAAR1; activation, % at 3 µM; CHO RD-HGA16 TAAR1, Fluo-8 calcium fluorescence; vehicle wells 0%, saturating PEA agonist 100%; 0.99% of 360,000 active;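 active = activation above the mean activation of all test compounds in the run plus 3 SD, cut at about 38% in these data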
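Repeats: no replicates (n 1) | Material: CHO-derived RD-HGA16 cells with stable Gα16 and human TAAR1 | Technique: Kinetic Fluo-8 calcium fluorescence | Schedule: 17-24 h seeding, 75 min 37 °C dye, 30 min RT | Evaluation: % activation from peak over basal fluorescence ratio, DMSO-to-PEA scaled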
OXTR agonist cf: human OXTR agonism, confirmation. shares compounds with OXTR ag. CHO-OTR cells, Fluo-8 calcium fluorescence, agonist. activation, % at 3 µM. 20% of 390 active. AID 434963;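 active = mean activation above about 20% derived from the earlier single-dose screen, limit read from the data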;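 also: peak over minimum fluorescence ratio per well during a 100 second FLIPR read; 0% = DMSO alone and 100% = oxytocin high control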
V1aR counter 3x: counter-screen for oxytocin receptor agonists: V1a receptor agonists; shares compounds with OXTR ag; CHO-V1R cells, Fluo-8 calcium fluorescence, agonist; activation, % at 3 µM; 10% of 390 active; AID 434991;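 active = mean activation over triplicate exceeds the hit threshold set in the earlier primary screen, cut at about 20% in these data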;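 also: peak over basal fluorescence ratio within a 100 second read; 0% = DMSO alone and 100% = 3 nM vasopressin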
TAAR1 ag conf: human TAAR1 agonism, confirmed; shares compounds with TAAR1 agonist; CHO RD-HGA16 TAAR1, Fluo-8 calcium fluorescence; scaled: DMSO 0%, maximal phenethylamine 100%; activation, % at 3 µM; 82% of 2,400 active;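 active = activation above a cutoff set at the run's mean compound activation plus 3 SD, cut at about 39% in these data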
Ga16 nonsel ag: nonselective agonist in parental cells, TAAR1 agonist counter-screen. shares compounds with TAAR1 agonist. CHO-Ga16 parental, Fluo-8 calcium fluorescence; normalized to maximal ATP response, DMSO zero. activation, % at 3 µM. 50% of 2,400 active. AID 651787;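 active = activation above the run cutoff, the mean activation over all tested wells plus 3 SD, cut at about 12% in these data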;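 also: 0% = DMSO wells and 100% = maximal ATP response on the peak over basal ratio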
TAAR1 desensitize: counter-screen for human TAAR1 agonists: agonists that desensitize TAAR1; 46% of 2,400 active; inhibition, % at 3 µM; shares compounds with TAAR1 agonist; CHO RD-HGA16 hTAAR1, Fluo-8 calcium, beta-PEA response inhibition;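 active = inhibition above the run cutoff, the mean inhibition of all test compounds plus 3 SD, cut at about 49% in these data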;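 also: beta-PEA stimulus applied at its EC80; loss of beta-PEA calcium signal after compound pretreatment read as receptor desensitization; 0% = DMSO with beta-PEA at EC80 and 100% = DMSO alone without agonist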
Ga16 nonsel ant: nonselective Ga16 antagonist in TAAR1 agonist counter-screen. shares compounds with TAAR1 agonist. CHO-Ga16 ATP-induced calcium, Fluo-8 fluorescence. inhibition, % at 3 µM. 39% of 2,400 active;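 active = inhibition above the plate's mean compound inhibition plus 3 SD, computed per plate, cut at about 22% in these data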;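 also: 0% = EC80 ATP with DMSO and 100% = DMSO wells without ATP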
Active calls of the source: *; . = no result shown; ! = a repeat was not active.

SMILES	OXTR potentiator	V1R ag counter	OXTR ag	TAAR1 antag	TAAR1 agonist	OXTR agonist cf	V1aR counter 3x	others
COc1cc(CNCCO)cc(Cl)c1OCc1ccc(Cl)cc1Cl	-7	9	20*	12	29	8	2
CCCCN(CCCC)c1ccc(C(=O)c2ccccc2C(=O)O)c(O)c1	-12	16	34*	92*	107*	4	3	TAAR1 ag conf=38*;Ga16 nonsel ag=39*;TAAR1 desensitize=64*;Ga16 nonsel ant=57*
CCOC(=O)c1ccc(N2CN(CCc3ccccc3)CNC2=S)cc1	0	1	2	.	.	.	.	Ga16 nonsel ag=5;Ga16 nonsel ant=3
OC(CNC1CCCCCC1)COc1cccc2ccccc12 (centres undefined)	-16	12	20*	2	29	8	5
Cc1ccc(C)c(S(=O)(=O)NCCC(=O)N2CCCC(C(N)=O)C2)c1 (centres undefined)	-4	0	0	-15	1	.	.
Cn1nc(N)c2c(-c3ccc(Cl)cc3)c(C#N)c(N)nc21	-4	1	1	-1	0	.	.
O=C(CCNC(=O)c1ccc(Br)cc1)NCC1CCCO1 (centres undefined)	-5	0	-1	-5	2	.	.
Cc1nn(C)cc1C(C(=O)NC1CCCCC1)N(C(=O)Cc1cccs1)c1ccc(C(C)C)cc1 (centres undefined)	-19	1	22*	-5	18	5	3
Cc1ccc(OCC(=O)Nc2ccc(S(=O)(=O)N(C)C3CCN(C)CC3)cc2)c(C)c1	-5	8	8	-14	14	.	.
Cc1ccccc1NC(=O)C(=O)NCC1CCCN1S(=O)(=O)c1cccs1 (centres undefined)	-15	-1	-1	-8	1	.	.
CCCC[C@@H]1CNCCN1CC1(c2ccccc2)CC1	0	1	1	16	9	.	.
COc1ccc(-c2csc(N(CCCN(C)C)C(=O)c3ccccc3Cl)n2)cc1	-7	15	23*	2	6	6	3
S=C(NN=C1CCCCC1=NNC(=S)N1CCOCC1)N1CCOCC1	.	.	.	-9	1	.	.
N#Cc1ccc(/C=N/NC(=O)CCc2ccc(S(=O)(=O)N3CCOCC3)cc2)cc1	-8	0	0	-5	1	.	.
Cc1ccc(N/N=C(\C#N)C(N)=S)c(C)c1	-12	11	24*	5	9	7	6
NC(=O)c1ccsc1NC(=O)CSc1ccccc1F	-6	2	3	-1	5	.	.
CC(=O)Nc1cccc(C(=O)N/N=C/c2ccc(F)cc2)c1	0	1	1	4	1	.	.
CC(C)c1nc2c(c(=O)c3ccccc3n2C)c(=O)n1CCc1ccccc1	-14	18	28*	23	76*	15	13	TAAR1 ag conf=43*;Ga16 nonsel ag=37*;TAAR1 desensitize=28;Ga16 nonsel ant=20
O=C(NNC(=S)NC(=O)c1ccccc1)c1cccc([N+](=O)[O-])c1	-13	14	29*	29	96*	16	21*	TAAR1 ag conf=84*;Ga16 nonsel ag=65*;TAAR1 desensitize=28;Ga16 nonsel ant=20
CC(Sc1nnnn1-c1ccc(O)cc1)c1nc2ccccc2c(=O)[nH]1 (centres undefined)	1	2	3	-27	4	.	.
CCCCn1c(N)c(N(CC(C)C)C(=O)C2=COCCO2)c(=O)[nH]c1=O	-2	-1	1	-5	3	.	.
Cc1ncc(CO)c2c1Oc1nc(-c3ccccc3F)nc(SCC(=O)N(C)c3ccccc3)c1C2	-14	1	0	.	.	.	.
Oc1ccc(Cl)cc1CNCc1ccc(F)cc1	-16	9	28*	29	66*	28*	19	TAAR1 ag conf=65*;Ga16 nonsel ag=30*;TAAR1 desensitize=22;Ga16 nonsel ant=11
CC(Oc1ccc(Cl)cc1)C(=O)NNC(=S)NC(=O)c1ccco1 (centres undefined)	-13	11	26*	49*	116*	38*	42*	TAAR1 ag conf=79*;Ga16 nonsel ag=61*;TAAR1 desensitize=37;Ga16 nonsel ant=40*
CNC(=O)c1[nH]cnc1C(=O)Nc1cccc(OC)c1	-18	1	32*	5	5	-1	0
SMILES	OXTR potentiator	V1R ag counter	OXTR ag	TAAR1 antag	TAAR1 agonist	OXTR agonist cf	V1aR counter 3x	others
CC1CCCC(NC(=O)CN(C)CC(=O)Nc2ccc(F)cc2)C1C (centres undefined)	-5	0	1	-18	2	.	.
COc1cc(C(=S)N2CCN(C(c3ccccc3)c3ccccc3)CC2)cc(OC)c1O	.	.	.	-27	0	.	.
O=C1N(c2ccccc2)c2ccccc2[C@]12C[C@H](O)CO2	.	.	.	-9	5	.	.
CCOc1ccc(OCC)c(NC(=O)CSc2nnnn2CC)c1	-16	0	22*	0	7	-1	-1
COc1ccc(OC)c(NC(=O)C2CC2c2ccccc2)c1 (centres undefined)	-10	-1	-3	-5	2	.	.
CC(=O)C1=C(c2ccccc2)NC(=S)NC1c1cc(Cl)c(OC(C)C)c(Cl)c1 (centres undefined)	-8	16	20*	17	14	17	15
COc1cccc(/C=N/Nc2snc(SC)c2C#N)c1O	-10	13	21*	60*	75*	20*	11	TAAR1 ag conf=69*;Ga16 nonsel ag=52*;TAAR1 desensitize=82*;Ga16 nonsel ant=44*
COc1ccc(N(CC(=O)NCCSC2CCCCC2)S(=O)(=O)c2ccccc2)c(OC)c1	-15	1	-1	34	-2	.	.
OC(c1cc(C(F)(F)F)nc2c(C(F)(F)F)cccc12)C1CCCCN1 (centres undefined)	-16	11	24*	50*	67*	9	8	TAAR1 ag conf=68*;Ga16 nonsel ag=44*;TAAR1 desensitize=60*;Ga16 nonsel ant=54*
O=[N+]([O-])c1cccc(/C=N/Nc2nc(NCc3ccccc3)nc(N3CCOCC3)n2)c1O	-31	17	24*	27	67*	19	17	TAAR1 ag conf=115*;Ga16 nonsel ag=112*;TAAR1 desensitize=93*;Ga16 nonsel ant=85*
C=CCN1C(=O)/C(=C/c2ccc(O)c(OC)c2)S/C1=N/c1nccs1	-10	18	20*	60*	32	27*	38*

Screening results as filed in PubChem.
